This note sets out measurements from ChEMBL document CHEMBL1123855, “Synthesis of glycopyranosylphosphonate analogues of certain natural nucleoside diphosphate sugars as potential inhibitors of glycosyltransferases” (J Med Chem, 1987).

Activity calls are given as the source filed them. The rule behind the calls is not given here.

Test [1] relates to L1210. Put plainly: In vitro antitumor activity was evaluated against L1210 leukemia cell lines; No activity. Conditions: Mus musculus. The class given is functional, cell-based.
For test [2], the system named is Vero. Put plainly: In vitro antiviral activity was evaluated against vero cell lines infected with rhino virus; non toxic at concentrations as high as 50000 uM. In kind it is functional, cell-based. Conditions: Chlorocebus sabaeus.
The test system of test [3] is CCRF-CEM. Kind of test: In vitro antitumor activity was evaluated against human T-lymphoblastic leukemia cell lines; no = No activity. The class given is functional, cell-based.
The subject of test [4] is WIL2. Kind of test: In vitro antitumor activity was evaluated against human B-lymphoblastic leukemia cell lines; no = No activity. In kind it is functional, cell-based.
Test [5] has as its system Vero. Kind of test: In vitro antiviral activity was evaluated against vero cell lines infected with adenovirus type 2; non toxic at concentrations as high as 50000 uM. In kind it is functional, cell-based. Conditions: Chlorocebus sabaeus.
Test [6] deals with Vero. Put plainly: In vitro antiviral activity was evaluated against vero cell lines infected with Parainfluenza virus type 3; non toxic at concentrations as high as 50000 uM. The class given is functional, cell-based. The note with it: Chlorocebus sabaeus.
In test [7] the test system is Vero. Put plainly: In vitro antiviral activity was evaluated against vero cell lines infected with herpes simplex virus type-2; non toxic at concentrations as high as 50000 uM. The class given is functional, cell-based. The note with it: Chlorocebus sabaeus.
Test [8] concerns Vero. Kind of test: In vitro antiviral activity was evaluated against vero cell lines infected with influenza virus; Slightly active at concentrations as high as 50000 uM. In kind it is functional, cell-based. The note with it: Chlorocebus sabaeus.
For test [9], the system named is Vero. Kind of test: In vitro antiviral activity was evaluated against vero cell lines infected with visna virus; non toxic at concentrations as high as 50000 uM. The note with it: Chlorocebus sabaeus. In kind it is functional, cell-based.
Test [10] addresses N-acetyllactosaminide alpha-1,3-galactosyltransferase (Mus musculus) (UniProt P23336). Put plainly: Inhibition of galactosyltransferase activity secreted by L1210 leukemia cells grown in mouse peritoneal ascites at 50 ug/mL (89 uM). In kind it is cell-based. The gist of the method: (§1)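 Galactosyltransferase from cell-free ascites fluid of DBA/2J mice implanted 5-7 days earlier with 10^5 L1210 cells, cells removed by centrifugation. Medium: ovalbumin 1 mg/mL acceptor, 0.1 M cacodylate pH 7.0, 10 mM MnCl2, 2 mM AMP, inhibitor 20 or 50 ug/mL, UDP-galactose varied 1-80 uM plus UDP-[3H]galactose. 30 min, 37 °C. Stopped with PTA/HCl; washed precipitate scintillation-counted. Duplicates.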

Test [11] shares this target. Kind of test: Inhibition of galactosyltransferase activity secreted by L1210 leukemia cells grown in mouse peritoneal ascites at 20 ug/mL (35 uM). The class given is cell-based. In a few lines: as §1
The subject of test [12] is CCRF-CEM. Kind of test: In vitro antitumor activity was evaluated against human T-lymphoblastic leukemia cell lines; Slight activity. The class given is functional, cell-based.
The subject of test [13] is WIL2. Kind of test: In vitro antitumor activity was evaluated against human B-lymphoblastic leukemia cell lines; Slight activity. In kind it is functional, cell-based.

N-acetyllactosaminide alpha-1,3-galactosyltransferase (Mus musculus), sequence (P23336 whole entry): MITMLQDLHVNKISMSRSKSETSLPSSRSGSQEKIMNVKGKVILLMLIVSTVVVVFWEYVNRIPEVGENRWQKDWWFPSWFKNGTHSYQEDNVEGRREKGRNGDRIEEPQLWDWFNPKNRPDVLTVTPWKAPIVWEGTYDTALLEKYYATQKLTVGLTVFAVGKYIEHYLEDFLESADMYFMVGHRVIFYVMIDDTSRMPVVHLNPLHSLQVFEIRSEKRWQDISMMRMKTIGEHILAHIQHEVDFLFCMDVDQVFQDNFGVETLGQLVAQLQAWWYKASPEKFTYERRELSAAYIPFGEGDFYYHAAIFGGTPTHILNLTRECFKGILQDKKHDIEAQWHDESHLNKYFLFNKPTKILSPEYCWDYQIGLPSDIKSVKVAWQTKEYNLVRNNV

Take `O=P(O)(O)[C@H]1O[C@@H](CO)[C@@H](O)[C@H](O)[C@@H]1O`: the Cytotoxiciy entry in [1], in test [3] and in test [4] was “No activity” in each case. Also, the Activity entry in [2] was “Slightly active”. For the same molecule, the outcome in test [5], in test [6], in [7], in [8] and in test [9] was inactive.

One may read the inhibition as the change of the read-out against control, counted positive when it falls. Lower therefore signals a response near the control. `O=c1ccn(C2O[C@H](COP(=O)(O)OP(=O)(O)C3O[C@H](CO)[C@@H](O)[C@H](O)[C@H]3O)[C@@H](O)[C@H]2O)c(=O)[nH]1` (stereo partly drawn): the values for the inhibition in test [10] and in [11] were 58% and 50%, respectively.

Take `O=P(O)(O)[C@H]1O[C@@H](CO)[C@H](O)[C@H](O)[C@@H]1O` (stereo in doubt; 17): the Cytotoxiciy entry in [1], in [3] and in test [4] was “No activity” in each case. In addition, the outcome in test [2], in [5], in test [6], in test [7] and in [9] was inactive.

As for `O=P(O)(O)[C@H]1O[C@@H](CO)[C@H](O)[C@H](O)[C@@H]1O` (stereo in doubt; 19), the Cytotoxiciy result in [1], in [3] and in test [4] was “No activity” in each case. Also, the result in [2], in test [5], in test [6], in test [7] and in test [9] was inactive.

For `CC(=O)OP(=O)(O)C1OC(COCc2ccccc2)C(OCc2ccccc2)C(OCc2ccccc2)C1OCc1ccccc1` (stereo not drawn), the Cytotoxiciy result in test [1], in [3] and in test [4] was “No activity” throughout. Moreover, the result in test [2], in test [5], in [6], in [7] and in test [9] was inactive.

Turning to `Nc1ncnc2c1ncn2C1O[C@H](COP(=O)(O)OP(=O)(O)C2O[C@H](CO)[C@@H](O)[C@H](O)[C@H]2O)[C@@H](O)[C@H]1O` (stereo partly drawn), the Cytotoxiciy result was “No activity” in test [1], “Weak activity” in test [12] and “Weak activity” in [13]. Moreover, the result in test [2], in [5], in test [6], in test [7] and in test [9] was inactive.
